ChEMBL document CHEMBL5620421, “2,6-Disubstituted 7-(naphthalen-2-ylmethyl)-7H-purines as a new class of potent antitubercular agents inhibiting DprE1” (Eur J Med Chem, 2023)
In brackets after ≈: the same amount, converted by molar mass.

What was measured:
Type in all cases: functional
Mycobacterium avium [1] = test: Antitubercular activity against Mycobacterium avium CNCTC My 330/88 assessed as inhibition of bacterial growth measured after 21 days of incubation by Sulas semisynthetic medium based assay; conditions: CNCTC My 330/88, 504 h, time 21 day
Method in brief: (§1)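 M. avium was tested by the micromethod in Sula's semisynthetic medium. Compounds in DMSO at 1000 to 0.5 μmol/L. Incubation at 37 °C, read at 14 and 21 days. MIC is the lowest concentration giving >99% growth inhibition.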

[2] = system: Mycobacterium tuberculosis; test: Antitubercular activity against Mycobacterium tuberculosis CNCTC My 331/88 (H37Rv) assessed as inhibition of bacterial growth measured after 14 days of incubation by Sulas semisynthetic medium based assay; conditions: 336 h, time 14 day
Method in brief: (§2)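 Micromethod MIC in Sula's semisynthetic medium. MIC is the lowest concentration inhibiting >99% of the mycobacterial population. Isoniazid was the standard drug.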

Mycobacterium avium [3] = test: Antitubercular activity against Mycobacterium avium CNCTC My 330/88 assessed as inhibition of bacterial growth measured after 14 days of incubation by Sulas semisynthetic medium based assay; conditions: CNCTC My 330/88, 336 h, time 14 day; method in brief: as §1
Mycobacterium kansasii [4] = test: Antitubercular activity against Mycobacterium kansasii CNCTC My 235/80 assessed as inhibition of bacterial growth measured after 14 days of incubation by Sulas semisynthetic medium based assay; conditions: CNCTC My 235/80, 336 h, time 14 day
Method in brief: (§3)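 Micromethod in Sula's semisynthetic medium. MIC is the lowest concentration inhibiting >99% of the mycobacterial population. Isoniazid was the standard.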

[5] = system: Mycobacterium tuberculosis; test: Antitubercular activity against Mycobacterium tuberculosis CNCTC My 331/88 (H37Rv) assessed as inhibition of bacterial growth measured after 21 days of incubation by Sulas semisynthetic medium based assay; conditions: 504 h, time 21 day; method in brief: as §2
Mycobacterium kansasii [6] = test: Antitubercular activity against Mycobacterium kansasii CNCTC My 235/80 assessed as inhibition of bacterial growth measured after 21 days of incubation by Sulas semisynthetic medium based assay; conditions: CNCTC My 235/80, 504 h, time 21 day; method in brief: as §3
Mycobacterium kansasii [7] = test: Antitubercular activity against Mycobacterium kansasii CNCTC My 235/80 assessed as inhibition of bacterial growth measured after 7 days of incubation by Sulas semisynthetic medium based assay; conditions: CNCTC My 235/80, 168 h, time 7 day; method in brief: as §3

Row | Compound | MIC99 (Mycobacterium avium [1]) [µM] | MIC99 [2] [µM] | MIC99 (Mycobacterium avium [3]) [µM] | MIC99 (Mycobacterium kansasii [4]) [µM] | MIC99 [5] [µM] | MIC99 (Mycobacterium kansasii [6]) [µM] | MIC99 (Mycobacterium kansasii [7]) [µM]
1 | O=c1[nH]c(N2CCOCC2)nc2ncn(Cc3cccc4ccccc34)c12 | > 500 | > 500 | > 500 | > 500 | > 500 | > 500 | > 500
2 | O=c1[nH]c(N2CCOCC2)nc2c1ncn2Cc1ccc2ccccc2c1 | > 250 | > 250 | > 250 | > 250 | > 250 | > 250 | > 250
3 | COc1cccc(Cn2cnc3nc(N4CCOCC4)[nH]c(=O)c32)c1 | > 500 | 500 (≈ 171 µg/mL) |  | > 500 | > 500 | > 500 | > 500
4 | CN(C)c1nc2ncn(Cc3ccc4ccccc4c3)c2c(=O)[nH]1 | > 500 | > 500 | > 500 | > 500 | > 500 | > 500 | > 500
5 | S=c1[nH]cnc2ncn(Cc3ccc4ccccc4c3)c12 | > 500 | > 500 | > 500 | > 500 | > 500 | > 500 | > 500
6 | c1ccc2cc(Cn3cnc4nc(N5CCOCC5)nc(N5CCOCC5)c43)ccc2c1 | 500 (≈ 215 µg/mL) | 125 (≈ 53.8 µg/mL) | 250 (≈ 108 µg/mL) | 125 (≈ 53.8 µg/mL) | 125 (≈ 53.8 µg/mL) | 250 (≈ 108 µg/mL) | 125 (≈ 53.8 µg/mL)
7 | CN1CCN(c2nc3ncn(Cc4ccc5ccccc5c4)c3c(=O)[nH]2)CC1 | > 500 | 250 (≈ 93.6 µg/mL) | > 500 | 500 (≈ 187 µg/mL) | 500 (≈ 187 µg/mL) | 500 (≈ 187 µg/mL) | 250 (≈ 93.6 µg/mL)
8 | O=c1[nH]c(N2CCCC2)nc2ncn(Cc3ccc4ccccc4c3)c12 | > 500 | 8 (≈ 2.76 µg/mL) | > 500 | > 500 | 16 (≈ 5.53 µg/mL) | > 500 | > 500
9 | O=c1[nH]c(N2CCOCC2)nc2ncn(Cc3ccc(Cl)cc3)c12 | > 500 | > 500 | > 500 | 250 (≈ 86.4 µg/mL) | > 500 | > 500 | 125 (≈ 43.2 µg/mL)
10 | COc1ccc(Cn2cnc3nc(N4CCOCC4)[nH]c(=O)c32)cc1 | > 500 | 32 (≈ 10.9 µg/mL) | > 500 | > 500 | 64 (≈ 21.8 µg/mL) | > 500 | 
11 | S=c1[nH]c(=S)c2c(ncn2Cc2ccc3ccccc3c2)[nH]1 | > 500 | > 500 | > 500 | > 500 | > 500 | > 500 | > 500
12 | O=c1[nH]c(NC2CC2)nc2ncn(Cc3ccc4ccccc4c3)c12 | > 500 | > 500 | > 500 | > 500 | > 500 | > 500 | > 500
13 | O=c1[nH]c(N2CCOCC2)nc2ccn(Cc3ccc4ccccc4c3)c12 | > 500 | > 500 | > 500 | > 500 | > 500 | > 500 | > 500
14 | O=c1[nH]cnc2ncn(Cc3ccc4ccccc4c3)c12 | > 500 | > 500 | > 500 | > 500 | > 500 | > 500 | 125 (≈ 34.5 µg/mL)
15 | Cn1c(N2CCOCC2)nc2ncn(Cc3ccc4ccccc4c3)c2c1=O | > 500 | 32 (≈ 12 µg/mL) | > 500 | > 500 | 64 (≈ 24 µg/mL) | > 500 | 
16 | O=c1[nH]c(N2CCOCC2)nc2c1ncn2Cc1ccc(Cl)cc1 | > 500 | > 500 | > 500 | > 500 | > 500 | > 500 | > 500
